Test results from ChEMBL document CHEMBL4316638, “Bioactive Meroterpenoids and Isocoumarins from the Mangrove-Derived Fungus Penicillium sp. TGM112” (J Nat Prod, 2019).
In brackets after ≈: the same amount, converted by molar mass. Activity calls are given as the source filed them. The calls are words filed in the database; no cut-off is given here.

Tested on: RAW264.7
Test: Inhibition of LPS-induced nitric oxide production in mouse RAW264.7 cells preincubated for 30 mins followed by LPS-stimulation and measured after 24 hrs by Griess assay
Format: functional, cell-based
Conditions: not given
Outline: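 RAW264.7 macrophages seeded at 50 000 cells/well and grown 24 h, then exposed to compound for 30 min at 37 °C before LPS (100 ng/mL) co-incubation for 24 h. Nitrite in supernatant measured by Griess reagent (10 min mixing), absorbance 540 nm. Compounds from 10 mM DMSO stocks; final DMSO ≤0.1%. Dexamethasone positive control. Triplicate runs; IC50 calculated.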

| SMILES | inhibition |
| --- | --- |
| C=C1[C@@]23C(=O)O[C@H](C)[C@]24O[C@@]2(C(=C)[C@]5(C=CC(=O)OC5(C)C)C[C@@H](O)[C@]32C)[C@H](O)[C@@]1(C)OC4=O | inactive |
| C=C1[C@@]23C(=O)O[C@H](C)[C@]24O[C@@]2(C(=C)[C@]5(C=CC(=O)OC5(C)C)CC[C@]32C)[C@H](O)[C@@]1(C)OC4=O | inactive |

Tested on: Helicoverpa armigera
Test: Insecticidal activity against Helicoverpa armigera hubner measured every other day for 8 days starting from 2 days post dosing
Format: functional, organism-based
Conditions: not given
Outline: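 Neonate H. armigera larvae fed artificial diet dosed with serial dilutions of compound (1 mg/mL in DMSO) at 200, 100, 50, 25 and 12.5 μL/well in six-well plates; three groups of three larvae, 3 replicates per treatment. Held at 25 ± 1 °C, 80% relative humidity. Dead larvae counted on days 2, 4, 6, 8. DMSO negative, azadirachtin positive, plain diet blank controls.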

| SMILES | IC50 [µg/mL] |
| --- | --- |
| C=C1[C@@]23C(=O)O[C@H](C)[C@]24O[C@@]2(C(=C)[C@]5(C=CC(=O)OC5(C)C)C[C@@H](O)[C@]32C)[C@H](O)[C@@]1(C)OC4=O | 200 (≈ 423 µM) |

Tested on: Caenorhabditis elegans
Test: Insecticidal activity against Caenorhabditis elegans measured at 12 […]
Format: functional, organism-based
Conditions: not given
Outline: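 L1 C. elegans (30−40 worms/well) in S medium with E. coli OP50 and chloramphenicol, exposed to compound at 40, 20, 10, 5, 1 and 0 μg/mL diluted in filter-sterilized M-9; 3 replicates per treatment. Plates sealed, kept at 24 °C for 60 h in the dark; dead larvae counted at 12, 24, 36, 48, 60. M-9 negative control, levamisole 1 mg/mL positive control.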

| SMILES | EC50 [µg/mL] |
| --- | --- |
| C=C1[C@@]23C(=O)O[C@H](C)[C@]24O[C@@]2(C(=C)[C@]5(C=CC(=O)OC5(C)C)C[C@@H](O)[C@]32C)[C@H](O)[C@@]1(C)OC4=O | 9.9 (≈ 21 µM) |
| C=C1[C@@]23C(=O)O[C@H](C)[C@]24O[C@@]2(C(=C)[C@]5(C=CC(=O)OC5(C)C)CC[C@]32C)[C@H](O)[C@@]1(C)OC4=O | 38.2 (≈ 83.7 µM) |

Tested on: A549
Test: Cytotoxicity against human A549 cells measured after 7 days by MTT assay
Format: functional, cell-based
Conditions: not given

| SMILES | Activity |
| --- | --- |
| C=C1[C@@]23C(=O)O[C@H](C)[C@]24O[C@@]2(C(=C)[C@]5(C=CC(=O)OC5(C)C)C[C@@H](O)[C@]32C)[C@H](O)[C@@]1(C)OC4=O | inactive |
| C=C1[C@@]23C(=O)O[C@H](C)[C@]24O[C@@]2(C(=C)[C@]5(C=CC(=O)OC5(C)C)CC[C@]32C)[C@H](O)[C@@]1(C)OC4=O | inactive |

Tested on: HeLa
Test: Cytotoxicity against human HeLa cells measured after 7 days by MTT assay
Format: functional, cell-based
Conditions: not given

| SMILES | Activity |
| --- | --- |
| C=C1[C@@]23C(=O)O[C@H](C)[C@]24O[C@@]2(C(=C)[C@]5(C=CC(=O)OC5(C)C)C[C@@H](O)[C@]32C)[C@H](O)[C@@]1(C)OC4=O | inactive |
| C=C1[C@@]23C(=O)O[C@H](C)[C@]24O[C@@]2(C(=C)[C@]5(C=CC(=O)OC5(C)C)CC[C@]32C)[C@H](O)[C@@]1(C)OC4=O | inactive |

Tested on: HepG2
Test: Cytotoxicity against human HepG2 cells measured after 7 days by MTT assay
Format: functional, cell-based
Conditions: not given

| SMILES | Activity |
| --- | --- |
| C=C1[C@@]23C(=O)O[C@H](C)[C@]24O[C@@]2(C(=C)[C@]5(C=CC(=O)OC5(C)C)C[C@@H](O)[C@]32C)[C@H](O)[C@@]1(C)OC4=O | inactive |
| C=C1[C@@]23C(=O)O[C@H](C)[C@]24O[C@@]2(C(=C)[C@]5(C=CC(=O)OC5(C)C)CC[C@]32C)[C@H](O)[C@@]1(C)OC4=O | inactive |

Tested on: Escherichia coli
Test: Antibacterial activity against Escherichia coli ATCC 25922 by microplate assay
Format: functional, organism-based
Conditions: not given

| SMILES | Activity |
| --- | --- |
| C=C1[C@@]23C(=O)O[C@H](C)[C@]24O[C@@]2(C(=C)[C@]5(C=CC(=O)OC5(C)C)C[C@@H](O)[C@]32C)[C@H](O)[C@@]1(C)OC4=O | inactive |
| C=C1[C@@]23C(=O)O[C@H](C)[C@]24O[C@@]2(C(=C)[C@]5(C=CC(=O)OC5(C)C)CC[C@]32C)[C@H](O)[C@@]1(C)OC4=O | inactive |

Tested on: Staphylococcus aureus
Test: Antibacterial activity against Staphylococcus aureus ATCC 25923 by microplate assay
Format: functional, organism-based
Conditions: not given

| SMILES | Activity |
| --- | --- |
| C=C1[C@@]23C(=O)O[C@H](C)[C@]24O[C@@]2(C(=C)[C@]5(C=CC(=O)OC5(C)C)C[C@@H](O)[C@]32C)[C@H](O)[C@@]1(C)OC4=O | inactive |
| C=C1[C@@]23C(=O)O[C@H](C)[C@]24O[C@@]2(C(=C)[C@]5(C=CC(=O)OC5(C)C)CC[C@]32C)[C@H](O)[C@@]1(C)OC4=O | inactive |

Tested on: Staphylococcus aureus
Test: Antibacterial activity against methicillin-resistant Staphylococcus aureus ATCC 33591 by microplate assay
Format: functional, organism-based
Conditions: not given
Outline: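 MRSA (ATCC 33591) was one strain in a panel of six pathogenic bacteria: four general and two marine Vibrio. Assayed by the microplate method, with ciprofloxacin as positive control.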

| SMILES | Activity |
| --- | --- |
| C=C1[C@@]23C(=O)O[C@H](C)[C@]24O[C@@]2(C(=C)[C@]5(C=CC(=O)OC5(C)C)C[C@@H](O)[C@]32C)[C@H](O)[C@@]1(C)OC4=O | inactive |
| C=C1[C@@]23C(=O)O[C@H](C)[C@]24O[C@@]2(C(=C)[C@]5(C=CC(=O)OC5(C)C)CC[C@]32C)[C@H](O)[C@@]1(C)OC4=O | inactive |

Tested on: Bacillus cereus
Test: Antibacterial activity against Bacillus cereus ATCC 11778 by microplate assay
Format: functional, organism-based
Conditions: not given

| SMILES | Activity |
| --- | --- |
| C=C1[C@@]23C(=O)O[C@H](C)[C@]24O[C@@]2(C(=C)[C@]5(C=CC(=O)OC5(C)C)C[C@@H](O)[C@]32C)[C@H](O)[C@@]1(C)OC4=O | inactive |
| C=C1[C@@]23C(=O)O[C@H](C)[C@]24O[C@@]2(C(=C)[C@]5(C=CC(=O)OC5(C)C)CC[C@]32C)[C@H](O)[C@@]1(C)OC4=O | inactive |

Tested on: Vibrio parahaemolyticus
Test: Antibacterial activity against Vibrio parahaemolyticus ATCC 17802 by microplate assay
Format: functional, organism-based
Conditions: not given

| SMILES | Activity |
| --- | --- |
| C=C1[C@@]23C(=O)O[C@H](C)[C@]24O[C@@]2(C(=C)[C@]5(C=CC(=O)OC5(C)C)C[C@@H](O)[C@]32C)[C@H](O)[C@@]1(C)OC4=O | inactive |
| C=C1[C@@]23C(=O)O[C@H](C)[C@]24O[C@@]2(C(=C)[C@]5(C=CC(=O)OC5(C)C)CC[C@]32C)[C@H](O)[C@@]1(C)OC4=O | inactive |

Tested on: Vibrio alginolyticus
Test: Antibacterial activity against Vibrio alginolyticus ATCC 17749 by microplate assay
Format: functional, organism-based
Conditions: NBRC 15630 = ATCC 17749

| SMILES | Activity |
| --- | --- |
| C=C1[C@@]23C(=O)O[C@H](C)[C@]24O[C@@]2(C(=C)[C@]5(C=CC(=O)OC5(C)C)C[C@@H](O)[C@]32C)[C@H](O)[C@@]1(C)OC4=O | inactive |
| C=C1[C@@]23C(=O)O[C@H](C)[C@]24O[C@@]2(C(=C)[C@]5(C=CC(=O)OC5(C)C)CC[C@]32C)[C@H](O)[C@@]1(C)OC4=O | inactive |
